Assay results gathered from unrelated publications.
Compare with care: the assays were run in different laboratories. pIC50: −log10 of the molar value.
Action: inhibitor
Sialidase-4: Sialidase-4 (Homo sapiens, UniProt Q8WWR8)
ALOX15: Polyunsaturated fatty acid lipoxygenase ALOX15 (ALOX15, Homo sapiens, UniProt P16050)
ache: Acetylcholinesterase (ache, Electrophorus electricus, UniProt O42275)

| Compound | target | assay | pIC50 |
| --- | --- | --- | --- |
| CC(C)(C)c1cn([C@H]2[C@H]([C@H](O)[C@H](O)CO)OC(C(=O)O)=C[C@@H]2O)nn1 | Sialidase-4 | enzyme activity | 4.10 |
| CCOC(=O)c1ccccc1-c1c2ccc(=O)cc-2oc2cc(OCCCNc3c(-c4ccc(OC(C)=O)cc4)nc4ccccn34)ccc12 | ALOX15 | enzyme activity, absorbance | < 4.00 |
| O=C(/C=C/c1ccc(OC(=O)N2CCCC2)cc1)NC1CCN(Cc2ccccc2)CC1 | ache | enzyme activity, Ellman | 5.35 |
| COc1ccc(-c2nnc(-c3ccc(OCc4cn(Cc5ccc(Br)cc5)nn4)cc3)o2)cc1 | ache | enzyme activity, Ellman | < 4.00 |
| O=C(N1CCC2(CC1)C[C@H](CN1CCCCS1(=O)=O)CCO2)C1(c2ccccc2)CCCC1 | ATP-dependent RNA helicase DDX3X (DDX3X, Homo sapiens, UniProt O00571) | ATPase activity | < 4.30 |
| CCCCCCN[C@H]1[C@H]([C@H](O)[C@H](O)CO)OC(C(=O)O)=C[C@@H]1O | Sialidase-4 | enzyme activity | < 3.30 |
| CCN(C)C(=O)Oc1ccc(/C=C/C(=O)NC2CCN(Cc3ccccc3)CC2)cc1OC | ache | enzyme activity, Ellman | 5.41 |
| Fc1ccc(Cn2cc(COc3ccc(-c4nnc(-c5ccccc5)o4)cc3)nn2)cc1 | ache | enzyme activity, Ellman | < 4.00 |
| CCN(C)C(=O)Oc1ccc(CCC(=O)N2CCc3ccccc3C2)cc1OC | ache | enzyme activity, Ellman | 4.97 |
| Fc1ccc(-c2nnc(-c3ccc(OCc4cn(Cc5ccc(Cl)cc5)nn4)cc3)o2)cc1 | ache | enzyme activity, Ellman | < 4.00 |
| CC(C)CCC(=O)N[C@H]1[C@H]([C@H](O)[C@H](O)CO)OC(C(=O)O)=C[C@@H]1O | Sialidase-4 | enzyme activity | 3.57 |
| CCOC(=O)c1ccccc1-c1c2ccc(=O)cc-2oc2cc(OCCCNC(=O)C(OC(=O)c3ccccc3)C3CC3)ccc12 (centres unmarked) | ALOX15 | enzyme activity, absorbance | 4.36 |
| CCCCCCCCCC(=O)N[C@@H](CCCN=C(N)N)C(=O)N[C@H](C(=O)N[C@@H](CCCCN)C(=O)N[C@@H](CCCN=C(N)N)C(=O)CCl)C(C)C | Furin (FURIN, Homo sapiens, UniProt P09958) | enzyme activity | 8.53 |
| CC(C)(C)CN[C@H]1[C@H]([C@H](O)[C@H](O)CO)OC(C(=O)O)=C[C@@H]1O | Sialidase-4 | enzyme activity | 4.40 |
| CCOC(=O)c1ccccc1-c1c2ccc(=O)cc-2oc2cc(OCCCNc3c(-c4ccc(Cl)cc4)nc4ccccn34)ccc12 | ALOX15 | enzyme activity, absorbance | 4.10 |
| CC(C)(C)NC(=O)N[C@H]1[C@H]([C@H](O)[C@H](O)CO)OC(C(=O)O)=C[C@@H]1O | Sialidase-4 | enzyme activity | < 3.30 |
| CC(C)(C)OC(=O)NC1CCCN(C(=O)/C=C/c2ccc([N+](=O)[O-])cc2)C1 (centres unmarked) | ache | enzyme activity, Ellman | < 4.30 |
